Converted amounts (≈) assume the structure as drawn.
What was measured:
[1] = tested on: Mycobacterium tuberculosis; test: […]; assay type: functional, TN587
Summary of the method: (§1)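 Strains were grown at 37 °C in 7H9 Middlebrook broth with 10% OADC, 0.05% Tween and 0.2% glycerol. Compounds were dissolved in DMSO and serially diluted 2-fold, then bacteria were added. Plates were incubated 6 days at 37 °C, then 24 h more with Alamar Blue. MIC was the lowest concentration (μg/mL) that prevented the colour change. Run in triplicate.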

[2] = tested on: Mycobacterium tuberculosis; test: […]; assay type: functional, NHN382; summary of the method: as §1

Question: `CCc1ccc(C(=O)Nc2cc3nc(C4CCCCC4)[nH]c3cc2N(C)C)cc1` was tested. Which MIC [1] did it give?
Answer: The MIC was 0.16 µg/mL (≈ 0.41 µM).

Question: What about the MIC [2] of the same molecule?
Answer: Its MIC is 0.16 µg/mL (≈ 0.41 µM).

Question: What does the source list for `NNC(=O)c1ccncc1` [ISONIAZID]?
Answer: MIC [1]: 0.25 µg/mL (≈ 1.82 µM); MIC [2]: 0.25 µg/mL (≈ 1.82 µM)

Question: Which results are given for `CCCCOC(=O)Nc1cc2nc(C3CCCCC3)[nH]c2cc1N(CC)CC`?
Answer: MIC [1]: 1.25 µg/mL (≈ 3.23 µM); MIC [2]: 1.25 µg/mL (≈ 3.23 µM)

Question: `CCCCOC(=O)Nc1cc2nc(C3CCCCC3)[nH]c2cc1N(C)C` was tested. Which MIC [1] did it give?
Answer: The MIC was 0.13 µg/mL (≈ 0.363 µM).

Question: What about the MIC [2] of the same molecule?
Answer: Its MIC is 0.06 µg/mL (≈ 0.167 µM).

— ChEMBL document CHEMBL3124890, “SAR studies on trisubstituted benzimidazoles as inhibitors of Mtb FtsZ for the development of novel antitubercular agents” (J Med Chem, 2013)
